Assays:
Conditions in all cases: stereoisomer not certain
UniProt Q8VGX3 = biological target: T1, UniProt Q8VGX3
T1 sequence (whole entry): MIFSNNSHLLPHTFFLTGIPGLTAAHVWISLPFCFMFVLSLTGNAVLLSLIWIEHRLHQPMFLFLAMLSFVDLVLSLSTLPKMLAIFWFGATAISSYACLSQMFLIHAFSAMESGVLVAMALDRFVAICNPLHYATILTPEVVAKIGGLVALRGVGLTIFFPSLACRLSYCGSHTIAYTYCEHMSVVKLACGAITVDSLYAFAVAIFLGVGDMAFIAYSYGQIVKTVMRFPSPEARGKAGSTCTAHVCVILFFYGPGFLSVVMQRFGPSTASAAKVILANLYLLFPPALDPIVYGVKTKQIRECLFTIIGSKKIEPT
Procedure, shortened: (§1)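 Transient luciferase assays in mammalian cell lines were common, though methods varied by source. The values come from published papers and their supplementary material, with extra details from the original authors when needed. Responsive refers to a measured signal the original authors judged statistically different from baseline, and non-responsive (inactive) to the remainder.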

UniProt Q8VGX5 = biological target: T2, UniProt Q8VGX5
T2 sequence (whole entry): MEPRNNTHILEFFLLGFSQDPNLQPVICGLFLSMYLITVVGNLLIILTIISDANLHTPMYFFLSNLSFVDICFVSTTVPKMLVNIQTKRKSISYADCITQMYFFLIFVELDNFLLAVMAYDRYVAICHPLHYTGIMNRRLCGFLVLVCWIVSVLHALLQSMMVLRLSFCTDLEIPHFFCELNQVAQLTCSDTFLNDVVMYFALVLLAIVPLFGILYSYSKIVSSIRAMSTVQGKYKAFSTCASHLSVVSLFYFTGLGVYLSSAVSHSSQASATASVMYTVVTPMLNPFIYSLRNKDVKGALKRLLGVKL
Procedure, shortened: as §1

UniProt Q8VGZ2 = biological target: T3, UniProt Q8VGZ2
T3 sequence (whole entry): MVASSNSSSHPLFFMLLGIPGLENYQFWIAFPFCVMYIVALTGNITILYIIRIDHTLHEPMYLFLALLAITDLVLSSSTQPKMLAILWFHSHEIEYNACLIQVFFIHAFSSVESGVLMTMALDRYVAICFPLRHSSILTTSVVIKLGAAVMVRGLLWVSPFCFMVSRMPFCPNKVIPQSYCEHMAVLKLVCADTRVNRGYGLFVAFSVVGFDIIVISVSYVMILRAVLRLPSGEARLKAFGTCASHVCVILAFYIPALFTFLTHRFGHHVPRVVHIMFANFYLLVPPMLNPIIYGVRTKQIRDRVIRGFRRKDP
Procedure, shortened: as §1

UniProt Q8VGZ7 = biological target: T4, UniProt Q8VGZ7
T4 sequence (whole entry): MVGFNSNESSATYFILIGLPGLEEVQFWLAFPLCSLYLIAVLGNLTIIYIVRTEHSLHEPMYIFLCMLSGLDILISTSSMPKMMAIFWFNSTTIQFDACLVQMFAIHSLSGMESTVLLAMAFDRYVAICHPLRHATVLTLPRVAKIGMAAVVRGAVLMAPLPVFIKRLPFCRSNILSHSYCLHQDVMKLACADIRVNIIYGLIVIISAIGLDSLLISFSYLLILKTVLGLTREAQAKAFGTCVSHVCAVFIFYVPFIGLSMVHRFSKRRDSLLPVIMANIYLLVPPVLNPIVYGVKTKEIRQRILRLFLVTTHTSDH
Procedure, shortened: as §1

UniProt Q8VH16 = biological target: T5, UniProt Q8VH16
T5 sequence (whole entry): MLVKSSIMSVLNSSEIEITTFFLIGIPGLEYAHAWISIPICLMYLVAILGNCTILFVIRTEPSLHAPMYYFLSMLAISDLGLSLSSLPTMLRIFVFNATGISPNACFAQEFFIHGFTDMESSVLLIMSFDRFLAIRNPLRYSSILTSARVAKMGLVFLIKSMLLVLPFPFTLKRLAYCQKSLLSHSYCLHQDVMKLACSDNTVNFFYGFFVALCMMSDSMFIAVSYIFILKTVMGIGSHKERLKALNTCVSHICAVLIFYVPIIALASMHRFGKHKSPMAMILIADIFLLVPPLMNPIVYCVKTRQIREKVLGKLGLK
Procedure, shortened: as §1

UniProt Q8VH20 = biological target: T6, UniProt Q8VH20
T6 sequence (whole entry): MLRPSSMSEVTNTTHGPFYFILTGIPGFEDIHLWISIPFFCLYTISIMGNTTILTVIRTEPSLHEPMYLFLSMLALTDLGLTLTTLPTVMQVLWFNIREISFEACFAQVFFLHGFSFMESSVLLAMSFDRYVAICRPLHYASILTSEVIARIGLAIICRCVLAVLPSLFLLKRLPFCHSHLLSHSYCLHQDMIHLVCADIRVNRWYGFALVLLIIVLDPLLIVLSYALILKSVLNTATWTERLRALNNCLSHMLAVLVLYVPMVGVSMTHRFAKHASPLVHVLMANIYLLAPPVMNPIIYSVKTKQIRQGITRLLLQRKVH
Procedure, shortened: as §1

UniProt Q8VH21 = biological target: T7, UniProt Q8VH21
T7 sequence (whole entry): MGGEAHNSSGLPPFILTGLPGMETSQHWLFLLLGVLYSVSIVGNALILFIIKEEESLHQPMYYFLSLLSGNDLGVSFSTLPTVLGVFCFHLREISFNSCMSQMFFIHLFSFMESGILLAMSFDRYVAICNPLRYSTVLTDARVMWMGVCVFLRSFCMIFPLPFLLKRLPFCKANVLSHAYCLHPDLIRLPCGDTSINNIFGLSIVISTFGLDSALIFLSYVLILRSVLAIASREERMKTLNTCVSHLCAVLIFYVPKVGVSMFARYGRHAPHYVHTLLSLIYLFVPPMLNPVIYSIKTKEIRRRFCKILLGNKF
Procedure, shortened: as §1

UniProt Q924H8 = biological target: T8, UniProt Q924H8
T8 sequence (whole entry): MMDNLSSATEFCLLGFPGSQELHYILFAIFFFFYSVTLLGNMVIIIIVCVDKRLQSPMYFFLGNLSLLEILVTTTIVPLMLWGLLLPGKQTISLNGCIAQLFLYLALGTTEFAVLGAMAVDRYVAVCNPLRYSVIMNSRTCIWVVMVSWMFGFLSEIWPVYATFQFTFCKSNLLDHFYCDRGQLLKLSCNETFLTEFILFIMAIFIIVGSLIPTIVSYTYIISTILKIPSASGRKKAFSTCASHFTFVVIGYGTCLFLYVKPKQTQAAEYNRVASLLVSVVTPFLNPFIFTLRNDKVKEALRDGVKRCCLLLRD
Procedure, shortened: as §1

UniProt Q8VGX8 = biological target: T9, UniProt Q8VGX8
T9 sequence (whole entry): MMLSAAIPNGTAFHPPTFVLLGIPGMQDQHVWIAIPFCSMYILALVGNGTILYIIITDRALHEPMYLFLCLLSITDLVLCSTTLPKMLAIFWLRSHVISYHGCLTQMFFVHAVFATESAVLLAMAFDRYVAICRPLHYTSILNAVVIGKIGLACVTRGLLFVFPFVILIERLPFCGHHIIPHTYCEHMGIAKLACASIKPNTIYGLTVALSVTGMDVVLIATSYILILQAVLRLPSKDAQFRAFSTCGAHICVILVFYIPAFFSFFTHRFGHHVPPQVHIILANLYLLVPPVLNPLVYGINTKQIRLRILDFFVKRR
Procedure, shortened: as §1

UniProt Q8VGY6 = biological target: T10, UniProt Q8VGY6
T10 sequence (whole entry): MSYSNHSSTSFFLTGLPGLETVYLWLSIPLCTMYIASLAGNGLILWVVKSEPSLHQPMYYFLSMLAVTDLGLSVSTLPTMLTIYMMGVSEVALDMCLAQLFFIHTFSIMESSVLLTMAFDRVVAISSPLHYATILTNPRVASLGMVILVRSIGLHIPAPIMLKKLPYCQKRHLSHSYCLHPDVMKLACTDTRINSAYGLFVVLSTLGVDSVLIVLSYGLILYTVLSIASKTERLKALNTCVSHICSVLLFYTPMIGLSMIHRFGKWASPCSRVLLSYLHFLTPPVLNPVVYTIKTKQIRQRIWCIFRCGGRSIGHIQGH
Procedure, shortened: as §1

UniProt Q8VH10 = biological target: T11, UniProt Q8VH10
T11 sequence (whole entry): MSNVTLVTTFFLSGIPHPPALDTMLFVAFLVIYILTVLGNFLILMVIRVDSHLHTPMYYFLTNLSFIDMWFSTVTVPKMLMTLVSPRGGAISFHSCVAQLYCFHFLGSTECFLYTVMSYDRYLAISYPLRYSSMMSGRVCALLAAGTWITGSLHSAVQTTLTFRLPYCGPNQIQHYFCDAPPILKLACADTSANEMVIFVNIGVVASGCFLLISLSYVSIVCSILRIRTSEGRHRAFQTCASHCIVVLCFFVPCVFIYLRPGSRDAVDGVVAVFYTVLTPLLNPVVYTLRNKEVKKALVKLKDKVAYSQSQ
Procedure, shortened: as §1

UniProt Q9EPN9 = biological target: T12, UniProt Q9EPN9
T12 sequence (whole entry): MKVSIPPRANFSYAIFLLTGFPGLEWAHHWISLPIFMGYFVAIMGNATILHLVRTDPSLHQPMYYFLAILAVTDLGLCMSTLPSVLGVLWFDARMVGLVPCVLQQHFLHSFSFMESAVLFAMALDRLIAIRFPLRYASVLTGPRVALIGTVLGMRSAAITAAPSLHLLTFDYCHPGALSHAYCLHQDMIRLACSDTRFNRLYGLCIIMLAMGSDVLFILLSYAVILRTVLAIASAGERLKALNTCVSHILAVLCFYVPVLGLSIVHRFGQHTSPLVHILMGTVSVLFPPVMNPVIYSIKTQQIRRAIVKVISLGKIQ
Procedure, shortened: as §1

UniProt Q9R0K2 = biological target: UniProt Q9R0K2
Procedure, shortened: as §1

UniProt Q9WU86 = biological target: T13, UniProt Q9WU86
T13 sequence (whole entry): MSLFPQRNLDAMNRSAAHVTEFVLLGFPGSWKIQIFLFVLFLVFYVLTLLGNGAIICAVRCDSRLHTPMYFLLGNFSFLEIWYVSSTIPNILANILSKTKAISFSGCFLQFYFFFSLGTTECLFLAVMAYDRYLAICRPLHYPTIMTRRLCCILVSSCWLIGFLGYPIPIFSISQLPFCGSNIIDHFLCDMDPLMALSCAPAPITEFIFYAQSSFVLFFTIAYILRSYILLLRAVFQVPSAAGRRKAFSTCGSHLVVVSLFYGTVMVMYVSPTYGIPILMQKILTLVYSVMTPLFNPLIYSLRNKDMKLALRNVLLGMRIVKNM
Procedure, shortened: as §1

UniProt Q8VH18 = biological target: UniProt Q8VH18
Procedure, shortened: as §1

UniProt Q924X8 = biological target: UniProt Q924X8
Procedure, shortened: as §1

UniProt Q99NH4 = biological target: UniProt Q99NH4
Procedure, shortened: as §1

UniProt Q9WU94 = biological target: UniProt Q9WU94
Procedure, shortened: as §1

Measured: odorant receptor agonist call;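 note: active if original authors judged signal statistically different from baseline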

UniProt Q9R0K2, sequence (Q9R0K2 as listed by the source): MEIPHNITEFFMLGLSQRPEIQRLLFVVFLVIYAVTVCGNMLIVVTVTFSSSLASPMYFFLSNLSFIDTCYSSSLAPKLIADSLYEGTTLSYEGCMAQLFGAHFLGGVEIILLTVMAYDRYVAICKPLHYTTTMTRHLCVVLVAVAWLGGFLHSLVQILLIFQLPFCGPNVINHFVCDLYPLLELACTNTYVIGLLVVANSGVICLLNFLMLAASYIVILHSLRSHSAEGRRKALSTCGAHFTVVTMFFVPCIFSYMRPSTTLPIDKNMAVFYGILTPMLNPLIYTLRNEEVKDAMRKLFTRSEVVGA
UniProt Q8VH18, sequence (Q8VH18 as listed by the source): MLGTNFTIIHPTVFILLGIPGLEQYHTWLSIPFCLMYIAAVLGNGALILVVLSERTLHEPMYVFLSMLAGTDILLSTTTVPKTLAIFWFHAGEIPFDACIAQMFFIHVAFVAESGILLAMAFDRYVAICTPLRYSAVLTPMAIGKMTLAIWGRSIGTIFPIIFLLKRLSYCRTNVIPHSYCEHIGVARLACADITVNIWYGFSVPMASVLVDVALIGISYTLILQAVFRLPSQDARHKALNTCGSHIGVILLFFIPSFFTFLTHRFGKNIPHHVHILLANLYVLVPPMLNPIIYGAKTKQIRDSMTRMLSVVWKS
UniProt Q924X8, sequence (Q924X8 as listed by the source): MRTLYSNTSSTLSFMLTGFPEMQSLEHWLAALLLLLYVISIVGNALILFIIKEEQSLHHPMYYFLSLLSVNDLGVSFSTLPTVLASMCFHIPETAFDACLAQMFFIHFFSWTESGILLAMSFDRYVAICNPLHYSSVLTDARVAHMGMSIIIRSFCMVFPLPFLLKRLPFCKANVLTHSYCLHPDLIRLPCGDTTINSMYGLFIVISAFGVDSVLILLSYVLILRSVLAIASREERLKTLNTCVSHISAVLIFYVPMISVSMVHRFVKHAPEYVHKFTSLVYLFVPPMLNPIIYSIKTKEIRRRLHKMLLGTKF
UniProt Q9WU94, sequence (Q9WU94 as listed by the source): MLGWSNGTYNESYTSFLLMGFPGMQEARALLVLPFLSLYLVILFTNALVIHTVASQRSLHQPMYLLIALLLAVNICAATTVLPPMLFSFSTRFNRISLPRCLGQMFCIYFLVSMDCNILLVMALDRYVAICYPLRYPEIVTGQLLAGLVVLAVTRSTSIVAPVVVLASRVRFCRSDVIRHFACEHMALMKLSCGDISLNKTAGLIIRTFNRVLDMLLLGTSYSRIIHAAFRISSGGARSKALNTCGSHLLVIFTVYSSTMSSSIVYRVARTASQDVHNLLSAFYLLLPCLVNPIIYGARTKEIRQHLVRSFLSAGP
UniProt Q99NH4, sequence (Q99NH4 as listed by the source): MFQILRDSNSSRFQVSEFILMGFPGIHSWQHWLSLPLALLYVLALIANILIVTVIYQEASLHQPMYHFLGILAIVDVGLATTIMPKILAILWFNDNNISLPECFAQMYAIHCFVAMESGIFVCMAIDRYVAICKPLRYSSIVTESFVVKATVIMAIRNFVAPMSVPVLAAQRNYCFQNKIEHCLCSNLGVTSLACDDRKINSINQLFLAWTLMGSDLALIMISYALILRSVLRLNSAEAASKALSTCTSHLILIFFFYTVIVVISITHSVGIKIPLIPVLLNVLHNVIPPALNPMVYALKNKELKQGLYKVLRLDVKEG

O=CC=Cc1ccccc1
inactive: UniProt Q8VGX3 | UniProt Q8VGX5 | UniProt Q8VGZ2 | UniProt Q8VGZ7 | UniProt Q8VH16 | UniProt Q8VH20 | UniProt Q8VH21 | UniProt Q924H8

Oc1ccccc1Br
inactive: UniProt Q8VGX3 | UniProt Q8VGX5 | UniProt Q8VGZ2 | UniProt Q8VGZ7 | UniProt Q8VH16 | UniProt Q8VH20 | UniProt Q8VH21 | UniProt Q924H8

CCC1CCC(=O)O1 (configuration not stated)
inactive: UniProt Q8VGX5 | UniProt Q8VGX8 | UniProt Q8VGY6 | UniProt Q8VGZ2 | UniProt Q8VGZ7 | UniProt Q8VH10 | UniProt Q8VH20 | UniProt Q9EPN9 | UniProt Q9R0K2 | UniProt Q9WU86

O=C(O)CCCCCCCBr
inactive: UniProt Q9WU94
active: UniProt Q8VGX8 | UniProt Q8VH18 | UniProt Q924X8 | UniProt Q99NH4

C=C(C)C1CC=C(C=O)CC1 (configuration not stated)
inactive: UniProt Q8VGX3 | UniProt Q8VGX5 | UniProt Q8VGZ2 | UniProt Q8VGZ7 | UniProt Q8VH16 | UniProt Q8VH20 | UniProt Q8VH21 | UniProt Q924H8

COc1ccc(C=O)cc1
inactive: UniProt Q8VGX3 | UniProt Q8VGX5 | UniProt Q8VGZ2 | UniProt Q8VGZ7 | UniProt Q8VH16 | UniProt Q8VH20 | UniProt Q8VH21 | UniProt Q924H8

OCc1ccc2c(c1)OCO2
inactive: UniProt Q8VGX3 | UniProt Q8VGX5 | UniProt Q8VGZ2 | UniProt Q8VGZ7 | UniProt Q8VH16 | UniProt Q8VH20 | UniProt Q8VH21 | UniProt Q924H8

O=c1cc(O)c2ccccc2o1
not listed: UniProt Q8VH18 | UniProt Q924X8 | UniProt Q99NH4 | UniProt Q9WU94
inactive: all other assays above

O=Cc1ccccc1
active: UniProt Q8VH21
inactive: UniProt Q8VGX3 | UniProt Q8VGX5 | UniProt Q8VGZ2 | UniProt Q8VGZ7 | UniProt Q8VH16 | UniProt Q8VH20 | UniProt Q924H8
